# ChEMBL document CHEMBL4373712, “Bioactivatable Pseudotripeptidization of Cyclic Dipeptides To Increase the Affinity toward Oligopeptide Transporter 1 for Enhanced Oral Absorption: An Application to Cyclo(l-Hyp-l-Ser) (JBP485)” (J Med Chem, 2019)
# How the values were obtained:
# [1] = Half life in pH 4.5 acetate buffer at 5 mM by HPLC analysis; type: physicochemical
# How it was run: (§1)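 Compound at 5 mM in 0.1 M HCl, pH 4.5 acetate buffer, pH 5.8/6.8/7.2 phosphate buffers, SGF (pH 1.2) and SIF (pH 6.8), prepared per Chinese Pharmacopoeia. Samples taken at 0-20 h and analyzed by HPLC-UV. k = 2.303×slope of log C versus time; t1/2 = 0.693/k.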
# [2] = Half life in pH 6.8 simulated intestinal fluid at 5 mM by HPLC analysis; type: ADME; how it was run: as §1
# [3] = Half life in Sprague-Dawley rat intestinal homogenates at 5 mM by HPLC analysis; type: ADME, tissue-based, Intestine
# How it was run: (§2)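 Jejunum and liver homogenates from male SD rats in pH 7.4 PBS, adjusted to 200 µg/mL protein, and rat plasma. Each incubated with compound at 5 mM at 37 °C.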
# [4] = Half life in Sprague-Dawley rat plasma at 5 mM by HPLC analysis; type: ADME, cell-free; how it was run: as §2
# [5] = Apparent permeability across human Caco2 cells at 0.5 mM measured after 5 to 60 mins by UPLC-MS/MS analysis; type: ADME, cell-based; conditions: caco-2, 500 µM
# How it was run: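 Caco-2 cells grown on 0.4 µm transwell inserts; monolayers used only with TEER >300 Ω/cm². Compound at 0.5 mM in apical pH 6.0 HBSS, basolateral pH 7.4 HBSS, 37 °C. Basolateral samples taken at 5, 15, 30, 45 and 60 min. Quantified by UPLC-MS/MS; Papp from steady-state flux, area and initial donor concentration. Three repeats.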
# [6] = molecular target: T1, Solute carrier family 15 member 1 (Rattus norvegicus, UniProt P51574); test: Substrate activity at PEPT1 in Sprague-Dawley rat jejunum assessed as effective permeability at 5 mM measured after 15 to 120 mins by HPLC analysis; type: ADME, tissue-based; conditions: 5000 µM
# T1 sequence (P51574 whole entry): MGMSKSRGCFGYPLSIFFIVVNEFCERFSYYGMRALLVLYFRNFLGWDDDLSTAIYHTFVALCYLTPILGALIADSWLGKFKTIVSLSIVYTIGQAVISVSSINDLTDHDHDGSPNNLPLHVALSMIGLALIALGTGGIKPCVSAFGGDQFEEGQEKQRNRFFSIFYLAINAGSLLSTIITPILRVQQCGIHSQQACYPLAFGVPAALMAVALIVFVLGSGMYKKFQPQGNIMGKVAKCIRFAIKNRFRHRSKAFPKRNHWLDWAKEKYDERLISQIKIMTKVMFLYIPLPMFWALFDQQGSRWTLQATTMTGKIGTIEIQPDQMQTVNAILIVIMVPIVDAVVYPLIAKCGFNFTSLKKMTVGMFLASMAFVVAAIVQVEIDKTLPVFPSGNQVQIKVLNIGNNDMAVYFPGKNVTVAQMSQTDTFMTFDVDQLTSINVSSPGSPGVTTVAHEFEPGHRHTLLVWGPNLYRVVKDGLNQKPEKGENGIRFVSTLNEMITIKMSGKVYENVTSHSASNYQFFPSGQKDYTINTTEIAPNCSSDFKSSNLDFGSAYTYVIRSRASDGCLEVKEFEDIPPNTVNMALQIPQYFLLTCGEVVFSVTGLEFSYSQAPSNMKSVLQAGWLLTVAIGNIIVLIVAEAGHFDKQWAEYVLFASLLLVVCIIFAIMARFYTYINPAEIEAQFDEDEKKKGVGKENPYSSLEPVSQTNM
# How it was run: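 In situ single-pass jejunal perfusion in fasted (12 h) male SD rats anaesthetised with urethane 1.5 g/kg i.p. About 10 cm of jejunum was perfused at 0.2 mL/min with pH 6.0 HEPES buffer containing 5 mM compound. Outflow was collected 15–120 min after steady state and assayed by HPLC. Peff was calculated from outlet/inlet concentration and volume ratios and segment radius and length.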
# [7] = molecular target: T1, Solute carrier family 15 member 1; test: Ratio of compound effect for substrate activity at PEPT1 in Sprague-Dawley rat jejunum assessed as effective permeability in absence of non-metabolized PEPT1 substrate Gly-Sar to compound effect for substrate activity at PEPT1 in Sprague-Dawley rat jejunum assessed as effective permeability in presence of non-metabolized PEPT1 substrate Gly-Sar; type: ADME
# [8] = molecular target: T2, Solute carrier family 22 member 1 (Homo sapiens, UniProt O15245); test: Substrate activity at OCT1 in human Caco2 cells assessed as protein-mediated drug uptake at 0.5 mM measured after 10 mins in absence of OCT1 substrate metformin by UPLC-MS/MS analysis; type: ADME, cell-based; conditions: caco-2, 10 min, 500 µM
# T2 sequence (O15245 whole entry): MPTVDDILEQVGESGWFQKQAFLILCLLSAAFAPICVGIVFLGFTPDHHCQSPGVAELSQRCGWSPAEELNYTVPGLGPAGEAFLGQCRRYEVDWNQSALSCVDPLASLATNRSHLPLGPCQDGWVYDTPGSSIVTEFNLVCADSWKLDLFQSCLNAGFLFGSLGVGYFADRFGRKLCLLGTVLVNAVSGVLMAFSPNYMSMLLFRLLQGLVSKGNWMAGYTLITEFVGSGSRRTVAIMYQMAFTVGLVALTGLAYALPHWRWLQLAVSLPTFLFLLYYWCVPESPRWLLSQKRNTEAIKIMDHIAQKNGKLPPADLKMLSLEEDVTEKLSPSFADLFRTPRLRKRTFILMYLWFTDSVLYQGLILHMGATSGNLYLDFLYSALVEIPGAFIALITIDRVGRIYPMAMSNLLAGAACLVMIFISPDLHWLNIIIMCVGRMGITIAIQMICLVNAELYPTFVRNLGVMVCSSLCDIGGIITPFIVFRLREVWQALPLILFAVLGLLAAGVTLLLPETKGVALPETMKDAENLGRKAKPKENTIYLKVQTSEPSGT
# How it was run: (§3)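 Caco-2 cells in 24-well plates took up 0.5 mM compound for 10 min at 37 °C, with or without 50 mM captopril ([…]) or metformin (OCT1-3 substrate). Cells were washed in ice-cold PBS and homogenised in water; lysate protein was measured and drug assayed by UPLC-MS/MS. n=3.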
# [9] = molecular target: T3, Solute carrier family 22 member 3 (Homo sapiens, UniProt O75751); test: Substrate activity at OCT3 in human Caco2 cells assessed as protein-mediated drug uptake at 0.5 mM measured after 10 mins in absence of OCT1 substrate metformin by UPLC-MS/MS analysis; type: ADME, cell-based; conditions: caco-2, 10 min, 500 µM; how it was run: as §3
# T3 sequence (O75751 whole entry): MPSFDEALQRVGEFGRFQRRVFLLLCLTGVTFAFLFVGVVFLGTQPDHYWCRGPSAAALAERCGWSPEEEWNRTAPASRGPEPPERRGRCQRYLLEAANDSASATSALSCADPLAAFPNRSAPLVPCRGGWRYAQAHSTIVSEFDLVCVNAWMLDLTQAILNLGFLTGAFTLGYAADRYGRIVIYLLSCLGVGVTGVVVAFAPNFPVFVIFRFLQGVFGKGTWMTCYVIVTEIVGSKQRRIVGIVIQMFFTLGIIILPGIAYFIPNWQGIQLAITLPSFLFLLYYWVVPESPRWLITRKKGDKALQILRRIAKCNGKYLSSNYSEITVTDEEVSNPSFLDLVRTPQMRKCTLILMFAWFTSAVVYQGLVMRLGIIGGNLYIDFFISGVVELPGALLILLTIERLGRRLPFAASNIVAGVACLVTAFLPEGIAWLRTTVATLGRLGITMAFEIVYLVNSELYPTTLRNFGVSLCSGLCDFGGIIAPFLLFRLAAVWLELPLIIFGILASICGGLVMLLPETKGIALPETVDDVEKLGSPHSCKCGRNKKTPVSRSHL
half-life at 5000 µM [1] [h],half-life at 5000 µM [2] [h],half-life at 5000 µM [3] [h],half-life at 5000 µM [4] [h],Papp [5],Peff [6],Ratio [7],Drug uptake [8],Drug uptake [9],SMILES
> 20,> 20,> 20,> 20,Impermeable,Permeable,2.5,Not Active,Not Active,O=C1N[C@@H](CO)C(=O)N2C[C@H](O)C[C@@H]12
> 20,7.9,< 0.16,2.9,Permeable,Permeable,6.8,Not Active,Not Active,CC(C)[C@H](N)C(=O)OC[C@@H]1NC(=O)[C@@H]2C[C@@H](O)CN2C1=O
